Assay outcomes: PubChem BioAssay, several laboratories
CHOP inhibitor = inhibitors of CHOP promoter induction, primary screen, cell-based, unfolded protein response, luciferase reporter | CHO-K1 CHOP-promoter luciferase, tunicamycin-induced, 15-18 h | inhibition, % at 10 µM | 3.8% of 220,000 active | AID 2732, 2010;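 active means compounds that reduced the stress-induced luciferase reporter signal by more than about 70% of percent inhibition, limit read from the data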
EBV gp42 inh = Epstein-Barr virus gp42 inhibitors, primary screen, biochemical, uHTS, fluorescence polarization. inhibition, % (tested at 21.74 µM). Fluorescence polarization binding assay, mP read-out. AID 1085, 2008. Glycoprotein 42 (Epstein-Barr virus (strain AG876)), Q1HVG2. 0.42% of 220,000 active; in the data active means inhibition above about 50%
Target sequence (Q1HVG2 whole entry, looked up): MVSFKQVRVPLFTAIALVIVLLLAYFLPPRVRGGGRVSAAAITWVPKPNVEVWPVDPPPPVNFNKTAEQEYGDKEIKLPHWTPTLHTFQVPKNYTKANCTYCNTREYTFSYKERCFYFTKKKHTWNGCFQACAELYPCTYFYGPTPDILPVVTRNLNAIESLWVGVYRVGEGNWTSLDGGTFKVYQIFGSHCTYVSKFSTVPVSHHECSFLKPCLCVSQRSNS
GRIN3A LBD mod = binders of NR3A ligand-binding domain, primary screen, biophysical, differential scanning fluorimetry, uHTS; NR3A LBD differential scanning fluorimetry, Tm shift; 0% = protein alone, 100% = glycine-bound protein; Tm shift relative to glycine control, % at 25 µM; 2.5% of 340,000 active; Glutamate receptor ionotropic, NMDA 3A (GRIN3A) ligand-binding domain;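 active means melting temperature shift of at least 10% of the positive control shift, at one fixed dose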
WT yeast gro inh = growth inhibition of WT strain, primary screen, mitochondrial fusion inhibitor project, WT and mutant strains, chemical genetic; mitochondrial fusion phenotypic screen; inhibition, % at 10 µM; 2.1% of 190,000 active; AID 1362, 2008; in the data active means inhibition above about 58%; tested in S. cerevisiae
MPTP block = mitochondrial permeability transition pore inhibitors, primary screen, biochemical, isolated mouse mitochondria, absorbance | Ca2+ swelling absorbance, 30 min | inhibition, % at 10 µM | 1.4% of 360,000 active;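 active means inhibition of 50% or more, scaled per plate between neutral and stimulator controls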
Tb MetRS inh = T. brucei MetRS inhibitors, primary screen, biochemical, luminescence; inhibition, % at 11.9 µM; methionyl-tRNA synthetase (Trypanosoma brucei brucei); AID 624268, 2012; purified T. brucei MetRS, ATP depletion, Kinase-Glo luminescence; 0.4% of 360,000 active;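 active means inhibition above a per-plate cutoff of the control wells' mean inhibition plus 3 SD, cut at about 5.5% in these data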
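Dosing: 11.9 µM single point; system: parasite MetRS enzyme; technique: luminescence of leftover ATP; times: 15 min enzyme-compound preincubation, 2 h reaction, 10 min detection, 25 °C; replicates: each compound tested once; read-out basis: percent inhibition relative to median high and low control wells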
CHOP inh conf = retest of CHOP induction inhibitors, confirmation, cell-based; CHO-CHOP promoter luciferase reporter, tunicamycin-induced, luminescence; inhibition, % at 10 µM; 45% of 2,100 active; shares compounds with CHOP inhibitor; AID 504437, 2011;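 active means mean of three repeat readings of reporter signal inhibition above a set limit, cut at about 70% in these data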
Each line names hits and unclear results; the compound was inactive in the other large screens (follow-up assays come after a bar, where shown). This is a sample that favours compounds with a hit; in the whole collection about 6.4% have one here.

S=c1[nH]nc(COc2cccc3ccccc23)n1Cc1ccccc1	none (no result: WT yeast gro inh)
CCCC(=O)N1N=C(c2ccccc2)CC1c1cn(C)c2ccccc12 (stereo not given)	CHOP inhibitor 105, GRIN3A LBD mod 15 | CHOP inh conf inactive
CC(C)Nc1ncnc2c1ncn2[C@H]1CN(Cc2ccc(-c3ccccc3)cc2)C[C@@H](CO)O1	none (no result: CHOP inhibitor, EBV gp42 inh, GRIN3A LBD mod, WT yeast gro inh)
O=C(COC(=O)CCS(=O)(=O)c1ccc(Cl)cc1)Nc1ncc(Cl)cc1Cl	none
Cc1nc2n(n1)C(c1ccccc1)C1=C(CC(c3ccco3)CC1=O)N2 (stereo not given)	none
O=C(CSc1nnc(-c2ccc(O)cc2)o1)N1CCOCC1	none
CC(C)c1c(C(=O)N/N=C/c2cccs2)nnn1-c1nonc1N	none (no result: CHOP inhibitor, EBV gp42 inh, WT yeast gro inh)
CSc1ncc(F)c(N(CCO)CCO)n1	none
O=C1C=CC(=O)C(C2=C3C(=O)N(CCc4ccccc4)CC(=O)N3CCC2)=C1	CHOP inhibitor 105 (no result: MPTP block, Tb MetRS inh) | CHOP inh conf inactive
CC1(C(=O)NS(=O)(=O)c2cccc(Cl)c2)CCN1C(=O)c1ccccc1CCc1ccccc1 (stereo not given)	none (no result: CHOP inhibitor, EBV gp42 inh, GRIN3A LBD mod, WT yeast gro inh)
O=C(Nc1nc2ccccc2s1)C1CCCN1S(=O)(=O)c1ccc(Cl)cc1 (stereo not given)	CHOP inhibitor 92.1 (no result: WT yeast gro inh)
CCN(CC)c1ccc2cc(-c3nc4ccccc4[nH]3)c(=O)oc2c1	CHOP inhibitor 100 | CHOP inh conf inactive
COc1ccc(N=C2NN=C(c3ccc4c(c3)OCCO4)CS2)cc1	none
COC(=O)[C@H](CCSC)NC(=O)Nc1ccc(C)cc1	GRIN3A LBD mod 11.2
COc1cc(/C=N/NC(=O)C(NC(=O)c2ccccc2)c2n[nH]c(=O)c3ccccc23)ccc1OCC(N)=O (stereo not given)	none (no result: CHOP inhibitor, EBV gp42 inh, WT yeast gro inh)
CN(C)CCCn1c(SCC(=O)Nc2nc(-c3cccc(Br)c3)cs2)nc2ccccc2c1=O	CHOP inhibitor 106 (no result: WT yeast gro inh) | CHOP inh conf 105
N#CC(C(=S)Nc1ccccc1)c1nc2ccccc2[nH]1 (stereo not given)	GRIN3A LBD mod 31.0 (no result: WT yeast gro inh)
COc1cccc(C(C2=C(O)CC(C)(C)CC2=O)C2C(=O)CC(C)(C)CC2=O)c1 (stereo not given)	none
C#CCn1c(S(=O)(=O)Cc2ccccc2Cl)nc(-c2ccccc2)c1-c1ccccc1	CHOP inhibitor 80.4
COc1ccccc1C1C=C(c2ccc(Cl)cc2)Nc2nc(N3C(=O)CCC3=O)nn21 (stereo not given)	none
CC[C@@H]1CC=C[C@H]2[C@H]1C(=O)N(Cc1ccccc1)[C@H]2c1ccoc1	CHOP inhibitor 101 (no result: WT yeast gro inh) | CHOP inh conf 137
Cc1ccc(C(=O)Nc2sc3c(c2C(=O)NCc2ccco2)CCCC3)cc1	CHOP inhibitor 104 | CHOP inh conf inactive
COc1ccc(C(=O)COc2ccc(F)cc2)c(O)c1	none (no result: WT yeast gro inh)
Cc1cccc(NC2=NCC(=O)N2Cc2ccccc2)c1	none
Cc1ccc(CNC(=O)c2ccc3c(=O)c(O)c(-c4ccc(C)cc4)[nH]c3c2)cc1	CHOP inhibitor 103 (no result: WT yeast gro inh) | CHOP inh conf inactive
CC(C)(C)c1ccc(C(=O)NNC(=O)c2cccc(Br)c2)cc1	CHOP inhibitor 102 | CHOP inh conf 94
C=C1C(=O)C2=CC1CCC(=O)C1(C)CCC(OC(C)=O)C(C)(C)C1CC2O (stereo not given)	none (no result: CHOP inhibitor, EBV gp42 inh, WT yeast gro inh)
O=C(c1nnsc1S(=O)(=O)c1ccc(Cl)cc1)N1CCOCC1	CHOP inhibitor 102 | CHOP inh conf 95
O=C(OCCN1C(=O)c2ccccc2C1=O)c1cc(S(=O)(=O)N2CCOCC2)ccc1Cl	none
CCOC(=O)C1=C(c2ccccc2)OC(N)=C(C#N)C1c1ccc(Cl)s1 (stereo not given)	CHOP inhibitor 78
O=c1c2ccccc2nc2n1CCN2Cc1ccc(Cl)cc1	CHOP inhibitor 99 | CHOP inh conf 95
CC(C)CC(=O)/C(=C\c1ccc(Cl)cc1Cl)n1cncn1	CHOP inhibitor 109 | CHOP inh conf inactive
CN1CC(=O)N(CC(=O)Nc2ccc(Cl)c(C(F)(F)F)c2)C1=O	none
CN1CCc2c(sc(NC(=O)c3cc4cc([N+](=O)[O-])ccc4s3)c2C(N)=O)C1	CHOP inhibitor 101 (no result: GRIN3A LBD mod, MPTP block, Tb MetRS inh) | CHOP inh conf 132
CNC(=O)c1nnsc1S(=O)(=O)c1ccc(Cl)cc1	CHOP inhibitor 107, WT yeast gro inh 69 | CHOP inh conf 114
CSc1ccc(-c2ccc3c(c2)c(Sc2ccccc2)c(-c2ccccc2)n3C)cc1	none (no result: CHOP inhibitor, EBV gp42 inh, GRIN3A LBD mod, WT yeast gro inh)
Cc1cc(OCC(O)CN2CCOCC2)cc(C)c1Cl (stereo not given)	none (no result: CHOP inhibitor, EBV gp42 inh, WT yeast gro inh)
Cc1ccc(-c2[nH]ncc2/C=N/n2c(COc3ccccc3C)nc3ccccc3c2=O)cc1	CHOP inhibitor 100 | CHOP inh conf inactive
Cc1ccc2cc(COC(=O)c3cccc([N+](=O)[O-])c3)c(=O)[nH]c2c1	none (no result: WT yeast gro inh)
COc1ccc(CCNC(=S)Nc2ccc(C(C)C)cc2)cc1	none (no result: WT yeast gro inh)
COc1ccc(/C=N/NC(=O)c2cc3c(ccc4ccccc43)o2)c(OC)c1	none (no result: CHOP inhibitor, EBV gp42 inh, WT yeast gro inh)
CC1CCc2c(sc(NC(=O)c3ccccc3C(=O)O)c2C#N)C1 (stereo not given)	none
COc1ccc(O)c(C(=O)CC(=O)c2ccc(F)cc2)c1	CHOP inhibitor 103 | CHOP inh conf inactive
Cc1cccc(NC(=O)CN(C)C(=O)c2ccc(N3CCCCCC3)c([N+](=O)[O-])c2)c1C	none (no result: CHOP inhibitor, EBV gp42 inh, WT yeast gro inh)
CC12CCC(c3c(C(=O)N4CCOCC4)nn(-c4ccccc4)c31)C2(C)C (stereo not given)	none
COc1ccc(-c2nc3ccc(N4CCCC4)cc3c(=O)[nH]2)cc1OC	CHOP inhibitor 103 | CHOP inh conf inactive
COC(=O)c1sc(S(=O)(=O)Oc2ccccc2NC(C)=O)c(C(=O)OC)c1C	none (no result: CHOP inhibitor, EBV gp42 inh, WT yeast gro inh)
CCOC(=O)c1nc(S(C)(=O)=O)ncc1Cl	none (no result: CHOP inhibitor) | CHOP inh conf 92
NS(=O)(=O)c1ccc(N/N=C/c2ccccc2Br)cc1	GRIN3A LBD mod 14
CN1/C(=C/C(=O)c2nc(S(C)(=O)=O)ncc2Cl)C(C)(C)c2ccccc21	none (no result: CHOP inhibitor) | CHOP inh conf 117
O=C(O)C1CCCCC1C(=O)Nc1ccc(F)c(F)c1 (stereo not given)	none
CCSc1nc(-c2ccccc2)nc(C(Cl)Cl)n1	CHOP inhibitor 106 | CHOP inh conf 84
